Active and inactive are the calls of the source. No cut-off for these calls is given here.
Columns and labels:
Danio rerio [1] = species on record: Danio rerio; assay: Antiangiogenic activity in 24 to 72 hrs post fertilized zebra fish embryo harboring fli1:EGFP after 48 hrs by fluorescence microscopic analysis; assay type: functional
Method in brief: (§1)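 Tg(fli1:EGFP) zebrafish: 20 dechorionated 24 hpf embryos per group in 1 mL embryo water with compound (1, 5, 10, 25, 50, 75, 100, 150, 200 μM), 28.5 °C for 48 h. Embryos anaesthetised in 0.016% tricaine; ISVs imaged by fluorescence microscopy at 72 hpf and scored for vessel defects and overall morphology. SU5416 positive control.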

Danio rerio [2] = species on record: Danio rerio; assay: Toxicity in 24 to 72 hrs post fertilized zebra fish embryo harboring fli1:EGFP; assay type: organism-based; conditions: zebrafish, in vivo
Method in brief: (§2)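 Dechorionated Tg(fli1:EGFP) embryos at 24 hpf, 20 per group, were kept in 1 mL embryo water with compound at 28.5 °C for a further 48 h. Compound was tested at 1, 5, 10, 25, 50, 75, 100, 150 and 200 μM. At 72 hpf, embryos anaesthetised with 0.016% tricaine had their ISVs imaged by fluorescence microscopy, with SU5416 as positive control. Definitions used: LOEC is anti-angiogenic effect in most larvae; LOTC is lowest toxic concentration; LC100 is total embryo lethality. TI = LOTC/LOEC; AI = LC100/LOEC.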

[3] = Toxicity index, ratio of MTC for 24 to 72 hrs post fertilized zebra fish embryo harboring fli1:EGFP to MEC for antiangiogenic activity in 24 to 72 hrs post fertilized zebra fish embryo harboring fli1:EGFP; assay type: organism-based, Danio rerio; conditions: fli1:EGFP transgenic, zebrafish, in vivo; method in brief: as §2
[4] = Antiangiogenic index, ratio of LC100 for 24 to 72 hrs post fertilized zebra fish embryo harboring fli1:EGFP to MEC for antiangiogenic activity in 24 to 72 hrs post fertilized zebra fish embryo harboring fli1:EGFP; assay type: toxicity, organism-based, Danio rerio; conditions: fli1:EGFP transgenic, zebrafish, in vivo; method in brief: as §2
Danio rerio [5] = species on record: Danio rerio; assay: Antiangiogenic activity in 48 hrs post fertilized zebra fish embryo harboring fli1:EGFP assessed as inhibition of intersegmental vessel formation by fluorescence microscopic analysis; assay type: functional, organism-based; method in brief: as §1
Danio rerio [6] = species on record: Danio rerio; assay: Antiangiogenic activity in 48 hrs post fertilized zebra fish embryo harboring fli1:EGFP assessed as inhibition of intersegmental vessel formation at 50 uM by fluorescence microscopic analysis; assay type: functional; method in brief: as §1
Danio rerio [7] = species on record: Danio rerio; assay: Antiangiogenic activity in 48 hrs post fertilized zebra fish embryo harboring fli1:EGFP assessed as inhibition of dorsal long axis blood vessel formation at 50 uM by fluorescence microscopic analysis; assay type: functional; method in brief: as §1
Danio rerio [8] = species on record: Danio rerio; assay: Toxicity in 48 hrs post fertilized zebra fish embryo harboring fli1:EGFP assessed as morphological changes at 5 to 50 uM; assay type: organism-based; conditions: zebrafish, in vivo; method in brief: as §1
Danio rerio [9] = species on record: Danio rerio; assay: Antiangiogenic activity in 48 hrs post fertilized zebra fish embryo harboring fli1:EGFP assessed as changes in blood vessel formation at late stage embryos by fluorescence microscopic analysis; assay type: functional, organism-based; method in brief: as §1
HUVEC [10] = assay: Cytotoxicity against HUVEC assessed as inhibition of cell proliferation after 48 hrs by CCK8 assay; assay type: cell-based, Homo sapiens
Method in brief: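 HUVECs were seeded at 3000/well in EGM-2 and allowed 12 h to attach, then exposed 48 h to compound (5–50 μM) or 0.1% DMSO vehicle. Growth was read by CCK-8 absorbance at 450 nm, in triplicate, and IC50 was calculated from the concentration–response data.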

HUVEC [11] = assay: Antimigratory activity in HUVEC at 25 uM after 8 hrs by crystal violet staining based Boyden chamber assay relative to control; assay type: functional, Homo sapiens
Method in brief: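 Boyden chamber with 8 μm pores, 8000 HUVECs/well, compound or vehicle in the top chamber, 8 h migration. Non-migrated cells removed by swab; migrated cells fixed in 100% methanol, stained with 0.05% crystal violet and counted manually in four random fields per well. Three replicate wells; % inhibition relative to control set at 100%; mean ± SEM, n=3.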

HUVEC [12] = assay: Antiangiogenic activity in HUVEC assessed as inhibition of capillary-like tube formation after 12 hrs by matrigel-based microscopic analysis; assay type: functional, cell-based; conditions: Homo sapiens
Method in brief: (§3)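 Growth-factor-reduced Matrigel solidified 120 min at 37 °C; 2×10⁴ HUVECs/well in EGM-2 with compound or 2 μM SU5416, 12 h. Networks imaged at 100× and tube length quantified in four random fields; mean ± SEM, n=3.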

HUVEC [13] = assay: Antiangiogenic activity in HUVEC assessed as inhibition of capillary-like tube formation at 25 uM after 12 hrs by matrigel-based microscopic analysis; assay type: functional; conditions: Homo sapiens; method in brief: as §3
HUVEC [14] = assay: Antiangiogenic activity in HUVEC assessed as inhibition of capillary-like tube formation at 50 uM after 12 hrs by matrigel-based microscopic analysis; assay type: functional; conditions: Homo sapiens; method in brief: as §3
HUVEC [15] = assay: Antiangiogenic activity in HUVEC assessed as inhibition of capillary-like tube formation at 100 uM after 12 hrs by matrigel-based microscopic analysis; assay type: functional; conditions: Homo sapiens; method in brief: as §3
A549 [16] = assay: Antiproliferative activity against human A549 cells after 48 hrs by MTT assay; assay type: functional, cell-based; conditions: A549, 48 h
Method in brief: (§4)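 A549 or L929 fibroblasts seeded at 4×10⁴ cells/mL in DMEM with 10% FBS, 5% horse serum and penicillin/streptomycin, 37 °C, 5% CO₂. After 24 h, compound added for 48 h. MTT read at 570 nm; viability = OD treated/OD untreated ×100%; mean ± SD.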

L929 = assay: Cytotoxicity against mouse L929 cells after 48 hrs by MTT assay; assay type: functional, cell-based; conditions: L929, 48 h; method in brief: as §4
A549 [17] = assay: Induction of apoptosis in human A549 cells assessed as live cells at 1 uM after 48 hrs by Annexin-V-FITC/propidium iodide staining based flow cytometry (reference value: 75.2%); assay type: functional
Method in brief: (§5)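 A549 cells, 2×10⁵/well, were cultured for 24 h at 37 °C, 5% CO₂, then treated 48 h with 1, 4 or 8 μM compound. Staining used annexin V-FITC and PI, 30 min at 25 °C, followed by flow cytometry; Q3 was counted as early apoptotic and Q2 as late apoptotic.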

A549 [18] = assay: Induction of apoptosis in human A549 cells assessed as early apoptotic cells at 1 uM after 48 hrs by Annexin-V-FITC/propidium iodide staining based flow cytometry (reference value: 15.2%); assay type: functional; method in brief: as §5
A549 [19] = assay: Induction of apoptosis in human A549 cells assessed as late apoptotic cells at 1 uM after 48 hrs by Annexin-V-FITC/propidium iodide staining based flow cytometry (reference value: 4.05%); assay type: functional; method in brief: as §5
A549 [20] = assay: Induction of apoptosis in human A549 cells assessed as necrotic cells at 1 uM after 48 hrs by Annexin-V-FITC/propidium iodide staining based flow cytometry (reference value: 5.45%); assay type: functional; method in brief: as §5
A549 [21] = assay: Induction of apoptosis in human A549 cells assessed as live cells at 4 uM after 48 hrs by Annexin-V-FITC/propidium iodide staining based flow cytometry (reference value: 75.2%); assay type: functional; method in brief: as §5
A549 [22] = assay: Induction of apoptosis in human A549 cells assessed as early apoptotic cells at 4 uM after 48 hrs by Annexin-V-FITC/propidium iodide staining based flow cytometry (reference value: 15.2%); assay type: functional; method in brief: as §5
A549 [23] = assay: Induction of apoptosis in human A549 cells assessed as late apoptotic cells at 4 uM after 48 hrs by Annexin-V-FITC/propidium iodide staining based flow cytometry (reference value: 4.05%); assay type: functional; method in brief: as §5
A549 [24] = assay: Induction of apoptosis in human A549 cells assessed as necrotic cells at 4 uM after 48 hrs by Annexin-V-FITC/propidium iodide staining based flow cytometry (reference value: 5.45%); assay type: functional; method in brief: as §5
A549 [25] = assay: Induction of apoptosis in human A549 cells assessed as live cells at 8 uM after 48 hrs by Annexin-V-FITC/propidium iodide staining based flow cytometry (reference value: 75.2%); assay type: functional; method in brief: as §5
A549 [26] = assay: Induction of apoptosis in human A549 cells assessed as early apoptotic cells at 8 uM after 48 hrs by Annexin-V-FITC/propidium iodide staining based flow cytometry (reference value: 15.2%); assay type: functional; method in brief: as §5
A549 [27] = assay: Induction of apoptosis in human A549 cells assessed as late apoptotic cells at 8 uM after 48 hrs by Annexin-V-FITC/propidium iodide staining based flow cytometry (reference value: 4.05%); assay type: functional; method in brief: as §5
A549 [28] = assay: Induction of apoptosis in human A549 cells assessed as necrotic cells at 8 uM after 48 hrs by Annexin-V-FITC/propidium iodide staining based flow cytometry (reference value: 5.45%); assay type: functional; method in brief: as §5
A549 [29] = assay: Induction of apoptosis in human A549 cells assessed as caspase-3 activation at 1 to 8 uM by Ac-DEVD-pNA substrate based assay; assay type: functional, cell-based
Method in brief: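 A549 lysates were spun at 15,000 rpm for 15 min at 4 °C. Then 110 µg protein was mixed with reaction buffer and Ac-DEVD-pNA substrate (2 mM stock) and incubated 3 h at 37 °C. Caspase-3 activity was measured as released pNA at 405 nm.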

Molecule `O=C(COc1c(OCc2ccccc2)cc2oc(-c3ccccc3)cc(=O)c2c1O)N1CCNCC1` has an MEC (Danio rerio [1]) of 5 µM, an LC100 (Danio rerio [2]) of 100 µM and an MTC (Danio rerio [2]) of 25 µM. The selectivity ratio [3] was 5, the selectivity ratio [4] was 20 and the inhibition (Danio rerio [5]) was “Dose-dependent effect”. For the same molecule, the “inhibition (INH)” value (Danio rerio [6]) was 100%, the “inhibition (INH)” value (Danio rerio [7]) was 100% and the Activity (Danio rerio [8]) was “Non-Toxic”. The Activity (Danio rerio [9]) was “inactive”, the IC50 (HUVEC [10]; Homo sapiens, HUVEC) was 57.1 µM and the “inhibition (INH)” value (HUVEC [10]; human, huvec) was “Dose-dependent effect”. The Activity (HUVEC [11]) was “<=50%”, the inhibition (HUVEC [12]) was “Dose-dependent effect” and the inhibition at 25 µM (HUVEC [13]) was 24.9%. For the same molecule, the inhibition at 50 µM (HUVEC [14]) was 54.2%, the inhibition at 100 µM (HUVEC [15]) was 72.6% and the IC50 (A549 [16]) was 4.73 µM. It also gave an IC50 (L929) of 19.1 µM, an Activity (A549 [17]) of 36.2% and an Activity (A549 [18]) of 32.9%. For the same molecule, the Activity (A549 [19]) was 23%, the Activity (A549 [20]) was 7.92% and the Activity (A549 [21]) was 22.4%. For the same molecule, the Activity (A549 [22]) was 36.3%, the Activity (A549 [23]) was 36% and the Activity (A549 [24]) was 5.4%. It also gave an Activity (A549 [25]) of 10.2%, an Activity (A549 [26]) of 22.5% and an Activity (A549 [27]) of 62.1%. The Activity (A549 [28]) was 2.15% and the Activity (A549 [29]) was “Active”.

From ChEMBL document CHEMBL4229525, “Anti-angiogenic and anticancer effects of baicalein derivatives based on transgenic zebrafish model” (Bioorg Med Chem, 2018)
